Laboratory results reported in publication PMC12690059 (Dose-Response, 2025).
Like-named read-outs stand apart in the source and are kept apart here.

Legend:
[1] = format: in vivo, Sprague-Dawley rats
Procedure, shortened: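 Healthy SD rats (n = 6) received a single oral dose of extract at 54 mg/kg. Tail-vein blood (0.3 mL) was taken at 0, 0.25, 0.5, 1, 2, 4, 8, 12 and 24 h; plasma was stored at −80°C. Marker compounds were measured by validated HPLC-DAD (C18, 35°C, 0.1% formic acid water/methanol gradient).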

[2] = test system: Nrf2/HO-1 and Casp-3 pathways; assay: In vivo mechanistic validation using pathway inhibitors; design: species or system Sprague-Dawley (SD) rats; conditions: for Effect on P.indicus-induced reduction in serum cTn-T: ML385 30 mg/kg or Z-DEVD-FMK 1 mg/kg i.p. before P. indicus 54 mg/kg + ISO; for Intrinsic cardiotoxicity of inhibitor: control experiments
Procedure, shortened: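 Rats (n = 8/group) received the test extract at 54 mg/kg p.o. on days 1-14 and ISO 85 mg/kg s.c. on days 7-14. An Nrf2 inhibitor (30 mg/kg) or a caspase-3 inhibitor (1 mg/kg) was given i.p. 30 min before each gavage; an ISO + vehicle group was included. Inhibition was checked by myocardial HO-1/cleaved caspase-3 western blot. Myocardial SOD and MDA (homogenate, ELISA) and serum cTn-T were measured.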

[3] = test system: ISO-induced myocardial ischemia; assay: ECG monitoring; format: in vivo, Sprague-Dawley (SD) rats; conditions: propranolol 30 mg/kg oral 14 days
Procedure, shortened: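 Male SD rats (n = 10/group) were dosed orally for 14 days, with ISO 85 mg/kg s.c. on days 7-14. Twenty-four hours after the last ISO, rats were anesthetized with 2% pentobarbital sodium (30 mg/kg i.p.) and fixed supine. Lead II ECG was recorded for 60 min for ST-segment and T-wave changes, QRS duration and VPB incidence.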

[4] = test system: ISO-induced myocardial ischemia; assay: H&E histopathological score of myocardial tissue; format: in vivo, Sprague-Dawley (SD) rats; conditions: propranolol 30 mg/kg oral 14 days; ISO rats
Procedure, shortened: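 ISO model: SD rats, 14-day oral pretreatment, ISO 85 mg/kg s.c. on days 7-14. Hearts were fixed in 4% paraformaldehyde for 24 h, paraffin-embedded and cut at 4 μm. Sections were H&E-stained and examined by light microscopy for myocardial damage. Final scores were consensus evaluations.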

[5] = test system: ISO-induced myocardial ischemia; assay: Cardiac index; format: in vivo, Sprague-Dawley (SD) rats; conditions: propranolol 30 mg/kg oral 14 days; vs ISO
Procedure, shortened: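 Male SD rats (200 ± 20 g, n = 10/group) received oral gavage daily for 14 days, with ISO 85 mg/kg s.c. on days 7-14, 30 min post-gavage. After ECG, hearts were excised, rinsed in pre-cooled saline, blotted dry and weighed. Cardiac index = heart weight/body weight, in mg/g.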

[6] = test system: ISO-induced myocardial ischemia; assay: Masson's trichrome staining, myocardial fibrotic area; format: in vivo, Sprague-Dawley (SD) rats; conditions: propranolol 30 mg/kg oral 14 days; ISO rats
Procedure, shortened: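 ISO model: SD rats, 14-day oral pretreatment, ISO 85 mg/kg s.c. on days 7-14. Paraffin heart sections (4 μm) were deparaffinized and stained with Weigert's iron hematoxylin, then Biebrich scarlet-acid fuchsin, phosphomolybdic-phosphotungstic acid and aniline blue; collagen stains blue. Images were taken at 200x. Fibrosis was expressed as collagen-positive area as a percentage of total myocardial area.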

Bax = assay: Western blot of myocardial Bax; format: in vivo, Sprague-Dawley (SD) rats; conditions: propranolol 30 mg/kg oral 14 days; ISO rats; Control = 1.00
Bcl-2 = assay: Western blot of myocardial Bcl-2; format: in vivo, Sprague-Dawley (SD) rats; conditions: propranolol 30 mg/kg oral 14 days; ISO rats; Control = 1.00
Cleaved caspase-3 = assay: Western blot of myocardial cleaved caspase-3; format: in vivo, Sprague-Dawley (SD) rats; conditions: propranolol 30 mg/kg oral 14 days; ISO rats; Control = 1.00
Nrf2 = assay: Western blot of myocardial Nrf2; format: in vivo, Sprague-Dawley (SD) rats; conditions: propranolol 30 mg/kg oral 14 days; ISO rats; Control = 1.00
HO-1 = assay: Western blot of myocardial HO-1; format: in vivo, Sprague-Dawley (SD) rats; conditions: propranolol 30 mg/kg oral 14 days; ISO rats; Control = 1.00
[7] = rat plasma, single oral P. indicus extract 54 mg/kg, n = 6
[8] = Sprague-Dawley, rat, plasma, po, 54 mg/kg

SMILES: COc1cc(/C=C/C(=O)O)ccc1O [Ferulic acid]
- AUC0-24h [1, 7]: 3.42 ± 0.51 µg·h/mL
- Cmax [1, 7]: 0.85 ± 0.11 µg/mL
- Tmax [1, 7]: 0.52 ± 0.15 h
- t1/2 [1, 7]: 2.8 ± 0.3 h

SMILES: CCCCC/C=C\C/C=C\CCCCCCCC(=O)O [Linoleic acid]
- AUC(0-t) [1, 8]: 7.21 ± 0.95 µg·h/mL
- Cmax [1, 8]: 2.45 ± 0.3 µg/mL
- Tmax [1, 8]: 0.25 ± 0.08 h
- half-life [1, 8]: 1.8 ± 0.2 h

SMILES: Cc1ccccc1C(=O)N1CCc2cc(-c3nc(NC(=O)Cc4ccc5c(c4)OCO5)sc3C)ccc21 [ML385]
- Effect on P.indicus's antioxidant effect (SOD activity, MDA content) ([2]; ML385 30 mg/kg i.p. before P. indicus 54 mg/kg + ISO): nullified P.indicus’s antioxidant effect
- Effect on P.indicus-induced reduction in serum cTn-T [2]: attenuated the P.indicus-induced reduction in serum cTn-T
- Intrinsic cardiotoxicity of inhibitor [2]: ruled out intrinsic cardiotoxicity

SMILES: O=c1c(O[C@@H]2O[C@H](CO)[C@@H](O)[C@H](O)[C@H]2O)c(-c2ccc(O)c(O)c2)oc2cc(O)cc(O)c12 [Quercetin-3-O-glucoside]
- AUC(0-t) [1, 8]: 5.95 ± 0.72 µg·h/mL
- Cmax [1, 8]: 1.28 ± 0.15 µg/mL
- half-life [1, 8]: 3.2 ± 0.4 h
- Tmax [1, 7]: 0.50 ± 0.12 h

SMILES: COC(=O)CC[C@H](NC(=O)[C@H](CC(=O)OC)NC(=O)OCc1ccccc1)C(=O)N[C@H](C(=O)N[C@@H](CC(=O)OC)C(=O)CF)C(C)C [Z-DEVD-FMK]
- Effect on P.indicus-induced reduction in serum cTn-T [2]: attenuated the P.indicus-induced reduction in serum cTn-T
- Effect on P.indicus suppression of cleaved caspase-3 (western blot) ([2]; Z-DEVD-FMK 1 mg/kg i.p. 30 min before each P. indicus gavage (54 mg/kg) + ISO): reversed the suppression of cleaved caspase-3
- Effect on P.indicus's anti-apoptotic action ([2]; Z-DEVD-FMK 1 mg/kg i.p. before P. indicus 54 mg/kg + ISO): selectively blocked its anti-apoptotic action
- Intrinsic cardiotoxicity of inhibitor [2]: ruled out intrinsic cardiotoxicity

SMILES: CC(C)NCC(O)COc1cccc2ccccc12 (stereo not drawn) [propranolol]
- ST-segment elevation ([3]; ISO 85 mg/kg s.c. days 7-14): 0.024 ± 0.033 mV
- QRS duration ([3]; ISO rats): 0.041 ± 0.002 s
- Ventricular premature beats (VPBs) ([3]; ISO rats): 1.2 ± 0.3 beats/60 min
- Pathological score (H&E) vs ISO group [4]: significantly lower
- ISO-induced increase of cardiac index (heart weight/body weight ratio) [5]: significantly attenuated
- Fibrotic area (Masson's trichrome) [6]: 11.2 ± 2.1%
- Relative expression of protein Bax (Bax): 1.74 ± 0.36
- Relative expression of protein Bcl-2 (Bcl-2): 0.63 ± 0.08
- Relative expression of protein Cleaved caspase-3 (Cleaved caspase-3): 2.48 ± 0.63
- Relative expression of protein Nrf2 (Nrf2): 2.55 ± 0.21
- Relative expression of protein HO-1 (HO-1): 3.80 ± 0.64
